Data set [1] in a line: Volume of distribution at steady state in mouse at 5 mg/kg, iv by LC-MS method. The format is ADME, organism-based. The settings on record: in vivo, read-out: Vdss.
Data set [2] in a line: Lipophilicity, log D of the compound by HPLC method. The format is physicochemical.
The nature of data set [3]: Intrinsic clearance in rat microsomes. The format is ADME, Microsome.
Data set [4] in a line: Solubility of the compound by CLND method. In kind it is physicochemical.
The test system of data set [5] is T1, Nonstructural protein 5A (Hepatitis C virus), Q5L478 [Y93C].
T1 sequence (whole entry): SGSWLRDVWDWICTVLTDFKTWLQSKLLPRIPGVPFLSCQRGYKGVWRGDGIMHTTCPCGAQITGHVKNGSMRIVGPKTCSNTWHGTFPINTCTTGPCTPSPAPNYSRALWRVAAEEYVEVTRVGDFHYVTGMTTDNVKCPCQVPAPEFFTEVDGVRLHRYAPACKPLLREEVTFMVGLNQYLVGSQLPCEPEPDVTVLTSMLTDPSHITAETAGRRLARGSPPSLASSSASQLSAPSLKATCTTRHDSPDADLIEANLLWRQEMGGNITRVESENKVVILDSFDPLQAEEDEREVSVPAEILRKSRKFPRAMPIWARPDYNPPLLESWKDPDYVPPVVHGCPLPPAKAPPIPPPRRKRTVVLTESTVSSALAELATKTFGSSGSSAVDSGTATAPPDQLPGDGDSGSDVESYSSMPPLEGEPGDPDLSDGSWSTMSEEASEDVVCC
Kind of data set: Inhibition of NS5A Y93C mutant in HuH7 cell infected HCV genotype 1a H77 assessed as decrease in viral replication after 4 days by luciferase reporter gene assay relative to wild type protein. To be noted: Hepatitis C virus (isolate H77). The procedure, abridged: (§1)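 Stable subgenomic luciferase replicons in Huh-7 cells: genotype 1a-H77 carrying NS5A substitutions M28T, Q30E, Q30R, Y93C, Y93H or Y93N, tested alongside the wild-type replicon. Cells are incubated 4 days with compound in DMEM with 5% FBS. Luciferase read-out, EC50 by 4-parameter logistic fit, and fold change versus wild type.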

Data set [6] is described as follows: Permeability of the compound by PAMPA. In kind it is ADME. To be noted: read-out: permeability. Background: The PAMPA barrier holds no transporters, so it reflects passive diffusion.
Data set [7] can be described thus: Volume of distribution at steady state during terminal phase in mouse at 5 mg/kg, iv by LC-MS method. The format is ADME, organism-based. To be noted: in vivo, read-out: Vbeta.
A short description of data set [8]: AUC (0 to infinity) in mouse at 5 mg/kg, iv by LC-MS method. In kind it is ADME, organism-based. Also noted: dose 5 mg/kg, time infinity, route intravenous. To be noted: in vivo.
Data set [9] in a line: AUC (0 to infinity) in mouse at 5 mg/kg, po by LC-MS method. To be noted: in vivo. In kind it is ADME, organism-based. Also on record: dose 5 mg/kg, route oral, time infinity.
For data set [10], the system named is T2, Nonstructural protein 5A (Hepatitis C virus), Q5L478 [Y93N].
T2 sequence (whole entry): T1 sequence (whole entry) with C93N
Kind of data set: Inhibition of NS5A Y93N mutant in HuH7 cell infected HCV genotype 1a H77 assessed as decrease in viral replication after 4 days by luciferase reporter gene assay relative to wild type protein. The settings on record: Hepatitis C virus (isolate H77). A digest of the protocol: as §1
A general note: A reporter such as luciferase makes a cellular process visible.

Data set [11] deals with T3, Nonstructural protein 5A (Hepatitis C virus) (UniProt Q5L478).
T3 sequence (whole entry): T1 sequence (whole entry) with C93Y
Kind of data set: Inhibition of NS5A M28T mutant in HuH7 cell infected HCV genotype 1a H77 assessed as decrease in viral replication after 4 days by luciferase reporter gene assay relative to wild type protein. To be noted: Hepatitis C virus (isolate H77). A digest of the protocol: as §1

Data set [12] has as its system T4, Nonstructural protein 5A (Hepatitis C virus), Q5L478 [Y93H].
T4 sequence (whole entry): T1 sequence (whole entry) with C93H
Kind of data set: Inhibition of NS5A Y93H mutant in HuH7 cell infected HCV genotype 1a H77 assessed as decrease in viral replication after 4 days by luciferase reporter gene assay relative to wild type protein. To be noted: Hepatitis C virus (isolate H77). A digest of the protocol:
as §1

Data set [13] is described as follows: Tmax in mouse at 5 mg/kg, po by LC-MS method. In kind it is ADME, organism-based. The settings on record: in vivo.
The test system of data set [14] is T4, Nonstructural protein 5A (Hepatitis C virus), Q5L478 [Y93H]. Kind of data set: Inhibition of NS5A Y93H mutant in HuH7 cell infected HCV genotype 1b Con1 assessed as decrease in viral replication after 4 days by luciferase reporter gene assay relative to wild type protein. The settings on record: Hepatitis C virus (isolate Con1). A digest of the protocol: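 Stable subgenomic luciferase replicons in Huh-7 cells: genotype 1b-Con1 carrying NS5A Y93H or Y93N, tested alongside the wild-type replicon. Cells are incubated 4 days with compound in DMEM with 5% FBS. Luciferase read-out, EC50 from a 4-parameter logistic fit, expressed as fold change versus wild type.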

Data set [15] can be described thus: Intrinsic clearance in human microsomes. The format is ADME, Microsome.
In data set [16] the target is T3, Nonstructural protein 5A (Hepatitis C virus). The experiment in a line: Inhibition of NS5A Q30E mutant in HuH7 cell infected HCV genotype 1a H77 assessed as decrease in viral replication after 4 days by luciferase reporter gene assay relative to wild type protein. The settings on record: Hepatitis C virus (isolate H77). The procedure, abridged: as §1
Data set [17] shares this target. Kind of data set: Inhibition of NS5A Q30R mutant in HuH7 cell infected HCV genotype 1a H77 assessed as decrease in viral replication after 4 days by luciferase reporter gene assay relative to wild type protein. The settings on record: Hepatitis C virus (isolate H77). The procedure, abridged:
as §1

Residue numbers refer to the chain shown, from its start. ≈ marks a conversion by molar mass, not a printed value.

One may read the logD as lipophilicity at a set pH, counting ionised and neutral species. Read a high logD as a more lipophilic compound. The term CLint scaled denotes the rate of metabolic loss divided by the concentration. Higher therefore signals rapid turnover. In general, solubility (kinetic) refers to the concentration staying in solution when a stock, usually in DMSO, is diluted into the medium. A word on the AUC(0-inf): it is total exposure, with the tail of the curve extrapolated. Low values mean low exposure, high ones high exposure. As a reminder, the Tmax is the time at which the peak concentration occurs. `COC(=O)N[C@H](C(=O)N1CCC[C@H]1c1nc2ccc([C@H]3CC[C@H](c4ccc5nc([C@@H]6CCCN6C(=O)[C@@H](NC(=O)OC)C(C)C)[nH]c5c4)N3c3ccc(C(C)(C)C)cc3)cc2[nH]1)C(C)C`: the Vd in data set [1] came out at 0.65 L/kg; in [7], 1.11 L/kg. This molecule also registered a logD in data set [2] of 5.3. Further, the CLint scaled is 167 mL/min/kg in data set [3] and 122 mL/min/kg in data set [15]. Besides, the kinetic solubility in data set [4] is 1.6 µM (≈ 1.42 µg/mL). Also, the fold change (FC) in data set [5] is 7; in data set [10], 510; in data set [11], 4; in data set [12] it was 216; in data set [14] it was 2; in [16], 61. Besides, the fold change (FC) in [17] worked out at 14. For the same molecule, the Papp in data set [6] was 0.14 ×10⁻⁶ cm/s. The results for the AUC(0-inf) in [8] and in data set [9] were 13100 ng·h/mL and 1390 ng·h/mL, respectively. The time to peak (Tmax) in data set [13] came to 1.67 h.

Source of the values: ChEMBL document CHEMBL4177761, “Highlights of the Structure-Activity Relationships of Benzimidazole Linked Pyrrolidines Leading to the Discovery of the Hepatitis C Virus NS5A Inhibitor Pibrentasvir (ABT-530)” (J Med Chem, 2018).
